PMC7511286 (European Journal of Drug Metabolism and Pharmacokinetics, 2020)

Assay: MAD study: safety and tolerability
Assay type: in vivo, human
Conditions: for TEAE Hemoglobinuria: subjects having the event: based solely on a positive dip stick test
Procedure, shortened: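 Healthy males aged 18–55 took oral tablets. Treatment-emergent AEs were recorded by clinical evaluation. Vital signs (blood pressure, pulse), 12-lead and Holter ECG, physical examination, and urine and plasma laboratory tests were also assessed. AEs of special interest were hematuria and retroperitoneal colicky pain with suspected or confirmed nephrolithiasis. Subjects were hospitalized around dosing.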

Compound: COc1cccc(-c2ccc(NC(=O)C3=C(C(=O)O)CCC3)c(F)c2)c1 [IMU-838, vidofludimus calcium]
- TEAEs Musculoskeletal and connective tissue disorders Total: subjects having the event (30 mg, n = 12): 1 (8.3) N (%)
- TEAEs Nervous system disorders Total: number of events (30 mg, n = 12): 1
- TEAEs Nervous system disorders Total: subjects having the event (30 mg, n = 12): 1 (8.3) N (%)
- TEAEs Renal and urinary disorders Total: number of events (30 mg, n = 12): 1
- TEAEs Renal and urinary disorders Total: subjects having the event (30 mg, n = 12): 1 (8.3) N (%)
- TEAEs Total: number of events (30 mg, n = 12): 20
- TEAEs Total: subjects having the event (30 mg, n = 12): 9 (75.0) N (%)
- TEAE Hemoglobinuria: subjects having the event (30 mg, n = 12): 1 (8.3) N (%)
- number of drug-related TEAEs (40 mg once daily): 8
- TEAE Arthropod bite: number of events (40 mg, n = 12): 1
- TEAE Arthropod bite: subjects having the event (40 mg, n = 12): 1 (8.3) N (%)
- TEAE Blood creatinine kinase increased: number of events (40 mg, n = 12): 1
- TEAE Blood creatinine kinase increased: subjects having the event (40 mg, n = 12): 1 (8.3) N (%)
- TEAE Fatigue: subjects having the event (40 mg, n = 12): 3 (25.0) N (%)
- TEAE Flatulence: subjects having the event (40 mg, n = 12): 1 (8.3) N (%)
- TEAE Headache: subjects having the event (40 mg, n = 12): 1 (8.3) N (%)
- TEAE Listless: subjects having the event (40 mg, n = 12): 1 (8.3) N (%)
- TEAE Sneezing: subjects having the event (40 mg, n = 12): 1 (8.3) N (%)
- TEAEs Gastrointestinal disorders Total: number of events (40 mg, n = 12): 1
- TEAEs Gastrointestinal disorders Total: subjects having the event (40 mg, n = 12): 1 (8.3) N (%)
- TEAEs General disorders and administration site conditions Total: number of events (40 mg, n = 12): 3
- TEAEs General disorders and administration site conditions Total: subjects having the event (40 mg, n = 12): 3 (25.0) N (%)
- TEAEs Injury, poisoning and procedural complications total: number of events (40 mg, n = 12): 1
- TEAEs Investigations Total: number of events (40 mg, n = 12): 1
- TEAEs Investigations Total: subjects having the event (40 mg, n = 12): 1 (8.3) N (%)
- TEAEs Nervous system disorders Total: number of events (40 mg, n = 12): 2
- TEAEs Nervous system disorders Total: subjects having the event (40 mg, n = 12): 1 (8.3) N (%)
- TEAEs Psychiatric disorders Total: number of events (40 mg, n = 12): 1
- TEAEs Psychiatric disorders Total: subjects having the event (40 mg, n = 12): 1 (8.3) N (%)
- TEAEs Renal and urinary disorders Total: number of events (40 mg, n = 12): 2
- TEAEs Renal and urinary disorders Total: subjects having the event (40 mg, n = 12): 2 (16.7) N (%)
- TEAEs Respiratory, thoracic and mediastinal disorders Total: number of events (40 mg, n = 12): 1
- TEAEs Total: number of events (40 mg, n = 12): 12
- TEAEs Total: subjects having the event (40 mg, n = 12): 6 (50.0) N (%)
- TEAE Hemoglobinuria: subjects having the event (40 mg, n = 12): 2 (16.7) N (%)
- number of drug-related TEAEs (50 mg once daily): 16
- TEAE Abdominal pain upper: number of events (50 mg, n = 16): 2
- TEAE Abdominal pain upper: subjects having the event (50 mg, n = 16): 1 (6.3) N (%)
- TEAE Dyspepsia: subjects having the event (50 mg, n = 16): 1 (6.3) N (%)
- TEAE Dysuria: subjects having the event (50 mg, n = 16): 1 (6.3) N (%)
- TEAE Epistaxis: subjects having the event (50 mg, n = 16): 1 (6.3) N (%)
- TEAE Flank pain: number of events (50 mg, n = 16): 1
- TEAE Flank pain: subjects having the event (50 mg, n = 16): 1 (6.3) N (%)
- TEAE Headache: subjects having the event (50 mg, n = 16): 3 (18.8) N (%)
- TEAE Hematuria: subjects having the event (50 mg, n = 16): 1 (6.3) N (%)
- TEAE Lipase increased: number of events (50 mg, n = 16): 1
- TEAE Lipase increased: subjects having the event (50 mg, n = 16): 1 (6.3) N (%)
- TEAE Nasopharyngitis: subjects having the event (50 mg, n = 16): 4 (25.0) N (%)
- TEAE Tenderness: subjects having the event (50 mg, n = 16): 1 (6.3) N (%)
- TEAEs Gastrointestinal disorders Total: number of events (50 mg, n = 16): 3
- TEAEs Gastrointestinal disorders Total: subjects having the event (50 mg, n = 16): 2 (12.5) N (%)
- TEAEs General disorders and administration site conditions Total: number of events (50 mg, n = 16): 1
- TEAEs General disorders and administration site conditions Total: subjects having the event (50 mg, n = 16): 1 (6.3) N (%)
- TEAEs Infections and infestations Total: number of events (50 mg, n = 16): 4
- TEAEs Infections and infestations Total: subjects having the event (50 mg, n = 16): 4 (25.0) N (%)
- TEAEs Investigations Total: number of events (50 mg, n = 16): 1
- TEAEs Investigations Total: subjects having the event (50 mg, n = 16): 1 (6.3) N (%)
- TEAEs Musculoskeletal and connective tissue disorders Total: number of events (50 mg, n = 16): 1
- TEAEs Musculoskeletal and connective tissue disorders Total: subjects having the event (50 mg, n = 16): 1 (6.3) N (%)
- TEAEs Nervous system disorders Total: number of events (50 mg, n = 16): 3
- TEAEs Nervous system disorders Total: subjects having the event (50 mg, n = 16): 3 (18.8) N (%)
- TEAEs Renal and urinary disorders Total: number of events (50 mg, n = 16): 8
- TEAEs Renal and urinary disorders Total: subjects having the event (50 mg, n = 16): 6 (37.5) N (%)
- TEAEs Respiratory, thoracic and mediastinal disorders Total: number of events (50 mg, n = 16): 1
- TEAEs Total: number of events (50 mg, n = 16): 22
- TEAEs Total: subjects having the event (50 mg, n = 16): 10 (62.5) N (%)
- TEAE Hemoglobinuria: subjects having the event (50 mg, n = 16): 5 (31.3) N (%)
- tolerability (30–50 mg once daily over 14 consecutive days): well tolerated
- deaths or serious AEs (single and multiple doses (SAD and MAD)): no deaths or serious AEs
- overall number of drug-related TEAEs (whole MAD study, 52 subjects including placebo): 53
- overall number of TEAEs (whole MAD study, 52 subjects including placebo, mild or moderate intensity): 79
